Test results reported in ChEMBL document CHEMBL3774312, “5-Substituted 3-isopropyl-7-[4-(2-pyridyl)benzyl]amino-1(2)H-pyrazolo[4,3-d]pyrimidines with anti-proliferative activity as potent and selective inhibitors of cyclin-dependent kinases” (Eur J Med Chem, 2016).
The source made the active and inactive calls. The calls are words filed in the database; no cut-off is given here.

Legend:
[1] = target: Cyclin-dependent kinase 4 (Homo sapiens, UniProt P11802); experiment: Inhibition of CDK4 (unknown origin)
Cyclin-dependent kinase 4, sequence (P11802 whole entry): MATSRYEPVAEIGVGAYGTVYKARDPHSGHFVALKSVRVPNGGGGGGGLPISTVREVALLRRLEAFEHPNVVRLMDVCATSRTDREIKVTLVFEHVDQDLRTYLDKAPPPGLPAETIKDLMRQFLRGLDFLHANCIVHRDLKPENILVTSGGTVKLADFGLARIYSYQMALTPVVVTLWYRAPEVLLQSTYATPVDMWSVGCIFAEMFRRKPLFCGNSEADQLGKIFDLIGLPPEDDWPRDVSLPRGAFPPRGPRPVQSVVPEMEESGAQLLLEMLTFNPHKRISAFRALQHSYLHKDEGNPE

[2] = target: Cyclin-dependent kinase 2/cyclin E1 (Homo sapiens, UniProt P24941); experiment: Inhibition of CDK2/Cyclin E (unknown origin) expressed in sf9 cells using histone H1 as substrate in presence of [gamma33P]-ATP; type: cell-based
[3] = target: Serine/threonine-protein kinase PAK 4 (Homo sapiens) (UniProt O96013); experiment: Inhibition of recombinant PAK4 (unknown origin) assessed as residual activity at 1 uM relative to control
Serine/threonine-protein kinase PAK 4 (Homo sapiens), sequence (O96013 whole entry, looked up): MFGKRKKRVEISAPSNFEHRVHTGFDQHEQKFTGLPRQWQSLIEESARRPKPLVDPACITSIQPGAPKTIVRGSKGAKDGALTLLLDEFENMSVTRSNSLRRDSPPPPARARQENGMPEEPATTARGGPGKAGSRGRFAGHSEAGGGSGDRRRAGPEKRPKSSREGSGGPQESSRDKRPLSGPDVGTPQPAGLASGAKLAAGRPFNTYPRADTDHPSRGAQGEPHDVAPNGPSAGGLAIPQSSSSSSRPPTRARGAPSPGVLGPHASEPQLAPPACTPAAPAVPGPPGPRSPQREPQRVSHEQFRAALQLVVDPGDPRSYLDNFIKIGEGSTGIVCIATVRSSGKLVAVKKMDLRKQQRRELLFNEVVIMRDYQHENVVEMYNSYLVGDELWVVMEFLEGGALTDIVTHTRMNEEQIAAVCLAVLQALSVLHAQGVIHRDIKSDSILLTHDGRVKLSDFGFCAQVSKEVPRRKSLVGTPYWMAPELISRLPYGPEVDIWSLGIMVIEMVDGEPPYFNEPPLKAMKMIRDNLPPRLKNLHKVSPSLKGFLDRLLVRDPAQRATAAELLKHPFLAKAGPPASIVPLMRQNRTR

[4] = (§1) Cytotoxicity against human HCT116 cells assessed as reduction in cell viability after 72 hrs by calcein AM staining based fluorescence assay; type: functional; details: HCT-116, 72 h
Procedure, shortened: (§2)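 Cells were grown in DMEM with 10% FBS, penicillin and streptomycin at 37 °C in 5% CO2. Three doses were tested in triplicate for 72 h. Live cells were read by Calcein AM fluorescence at 485/538 nm.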

[5] = test system: HCT-116; experiment: as §1; type: functional; procedure, shortened: as §2
[6] = Cell cycle arrest in BrdU pulse-labelled human HCT116 cells assessed as decrease in cells at S phase at 125 to 500 nM after 24 hrs by propidium iodide staining based flow cytometry; type: functional; details: HCT-116
[7] = Cell cycle arrest in BrdU pulse-labelled human HCT116 cells assessed as accumulation at late G2/M phase at 125 to 500 nM after 24 hrs by propidium iodide staining based flow cytometry; type: functional; details: HCT-116
[8] = test system: G-361; experiment: Induction of apoptosis in human G361 cells assessed as caspase3 activation using Ac-DEVD-AMC as substrate at IC50 preincubated for 24 hrs followed by substrate addition measured after 3 hrs by fluorescence assay; type: functional, cell-based
[9] = target: Serine/threonine-protein kinase STK11 (Homo sapiens) (UniProt Q15831); experiment: Inhibition of recombinant LKB1 (unknown origin) assessed as residual activity at 1 uM relative to control
Serine/threonine-protein kinase STK11 (Homo sapiens), sequence (Q15831 whole entry): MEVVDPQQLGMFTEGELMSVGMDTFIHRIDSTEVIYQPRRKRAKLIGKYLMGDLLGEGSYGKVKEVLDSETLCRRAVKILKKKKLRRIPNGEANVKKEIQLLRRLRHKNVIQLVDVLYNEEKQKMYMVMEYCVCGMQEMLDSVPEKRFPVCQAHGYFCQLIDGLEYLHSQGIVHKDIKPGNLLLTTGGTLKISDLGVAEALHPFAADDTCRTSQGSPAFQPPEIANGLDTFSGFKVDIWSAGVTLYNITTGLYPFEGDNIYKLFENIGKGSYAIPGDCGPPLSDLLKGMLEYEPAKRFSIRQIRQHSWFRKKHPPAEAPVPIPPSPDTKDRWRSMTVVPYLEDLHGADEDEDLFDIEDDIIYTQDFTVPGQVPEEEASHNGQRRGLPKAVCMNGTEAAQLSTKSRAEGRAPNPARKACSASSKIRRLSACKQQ

[10] = species: Homo sapiens; experiment: Inhibition of recombinant PKA (unknown origin) assessed as residual activity at 1 uM relative to control
[11] = target: High affinity nerve growth factor receptor (Homo sapiens) (UniProt P04629); experiment: Inhibition of recombinant TrkA (unknown origin) assessed as residual activity at 1 uM relative to control
High affinity nerve growth factor receptor (Homo sapiens), sequence (P04629 33-796 limits assumed): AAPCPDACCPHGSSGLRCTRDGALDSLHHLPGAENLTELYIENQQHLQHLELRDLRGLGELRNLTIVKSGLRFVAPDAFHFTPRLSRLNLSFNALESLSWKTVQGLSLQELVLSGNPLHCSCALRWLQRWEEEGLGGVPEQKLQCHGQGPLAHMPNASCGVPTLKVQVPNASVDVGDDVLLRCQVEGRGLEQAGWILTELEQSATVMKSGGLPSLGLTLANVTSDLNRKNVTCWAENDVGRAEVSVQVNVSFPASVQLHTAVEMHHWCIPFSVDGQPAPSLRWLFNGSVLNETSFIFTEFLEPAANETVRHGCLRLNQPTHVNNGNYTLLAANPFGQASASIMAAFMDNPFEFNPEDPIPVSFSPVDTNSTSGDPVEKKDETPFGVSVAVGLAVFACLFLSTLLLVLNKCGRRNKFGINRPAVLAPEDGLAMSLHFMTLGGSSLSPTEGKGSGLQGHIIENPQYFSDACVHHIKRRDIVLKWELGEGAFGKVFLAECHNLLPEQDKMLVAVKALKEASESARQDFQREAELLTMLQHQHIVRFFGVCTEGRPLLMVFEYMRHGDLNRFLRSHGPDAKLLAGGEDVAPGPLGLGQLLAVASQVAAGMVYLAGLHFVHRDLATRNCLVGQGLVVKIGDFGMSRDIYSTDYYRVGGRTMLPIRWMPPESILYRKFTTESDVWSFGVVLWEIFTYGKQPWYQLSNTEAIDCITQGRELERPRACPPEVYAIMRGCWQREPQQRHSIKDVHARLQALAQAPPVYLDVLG

[12] = target: Serine/threonine-protein kinase 3 (Homo sapiens) (UniProt Q13188); experiment: Inhibition of recombinant MST2 (unknown origin) assessed as residual activity at 1 uM relative to control
Serine/threonine-protein kinase 3 (Homo sapiens), sequence (Q13188 whole entry): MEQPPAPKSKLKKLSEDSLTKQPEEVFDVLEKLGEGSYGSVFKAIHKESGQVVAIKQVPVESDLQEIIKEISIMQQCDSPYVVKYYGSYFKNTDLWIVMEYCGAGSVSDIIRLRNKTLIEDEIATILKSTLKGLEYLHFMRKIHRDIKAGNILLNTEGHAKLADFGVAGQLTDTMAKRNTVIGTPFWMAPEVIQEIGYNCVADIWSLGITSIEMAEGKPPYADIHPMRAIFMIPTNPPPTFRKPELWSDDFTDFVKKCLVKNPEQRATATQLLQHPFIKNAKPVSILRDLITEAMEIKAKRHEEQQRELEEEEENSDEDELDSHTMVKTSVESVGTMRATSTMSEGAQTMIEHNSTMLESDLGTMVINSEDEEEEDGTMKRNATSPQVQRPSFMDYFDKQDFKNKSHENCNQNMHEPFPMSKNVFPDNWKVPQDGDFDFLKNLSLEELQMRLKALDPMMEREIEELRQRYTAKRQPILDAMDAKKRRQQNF

[13] = target: Serine/threonine-protein kinase N2 (Homo sapiens) (UniProt Q16513); experiment: Inhibition of recombinant PRK2 (unknown origin) assessed as residual activity at 1 uM relative to control
Serine/threonine-protein kinase N2 (Homo sapiens), sequence (Q16513 whole entry, looked up): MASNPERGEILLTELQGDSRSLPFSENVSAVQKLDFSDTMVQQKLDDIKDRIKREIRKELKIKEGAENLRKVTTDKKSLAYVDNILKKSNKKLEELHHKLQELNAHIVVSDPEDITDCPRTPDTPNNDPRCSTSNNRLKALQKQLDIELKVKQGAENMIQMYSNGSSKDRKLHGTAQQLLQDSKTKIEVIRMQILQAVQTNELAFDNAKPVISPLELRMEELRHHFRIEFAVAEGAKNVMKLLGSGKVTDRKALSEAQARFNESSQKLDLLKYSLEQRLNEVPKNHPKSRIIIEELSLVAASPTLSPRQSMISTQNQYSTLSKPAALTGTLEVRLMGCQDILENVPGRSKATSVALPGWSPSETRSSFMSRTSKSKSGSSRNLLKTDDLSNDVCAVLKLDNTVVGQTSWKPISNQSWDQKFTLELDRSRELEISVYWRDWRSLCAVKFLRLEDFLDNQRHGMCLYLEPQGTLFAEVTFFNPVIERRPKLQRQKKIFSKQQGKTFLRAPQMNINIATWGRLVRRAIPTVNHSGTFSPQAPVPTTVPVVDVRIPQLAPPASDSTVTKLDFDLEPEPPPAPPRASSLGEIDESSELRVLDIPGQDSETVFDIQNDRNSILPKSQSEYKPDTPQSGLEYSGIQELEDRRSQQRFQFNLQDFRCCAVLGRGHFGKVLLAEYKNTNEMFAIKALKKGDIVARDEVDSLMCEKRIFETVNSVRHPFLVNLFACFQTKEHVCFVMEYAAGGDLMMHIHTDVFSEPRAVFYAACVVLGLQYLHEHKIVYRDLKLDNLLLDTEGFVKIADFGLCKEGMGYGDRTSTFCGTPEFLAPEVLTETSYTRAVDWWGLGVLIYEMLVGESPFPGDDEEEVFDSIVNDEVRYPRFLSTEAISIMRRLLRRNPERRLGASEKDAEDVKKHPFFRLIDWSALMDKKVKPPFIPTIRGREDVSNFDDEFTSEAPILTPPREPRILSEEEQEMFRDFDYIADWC

[14] = target: Interleukin-1 receptor-associated kinase 4 (Homo sapiens) (UniProt Q9NWZ3); experiment: Inhibition of recombinant IRAK4 (unknown origin) assessed as residual activity at 1 uM relative to control
Interleukin-1 receptor-associated kinase 4 (Homo sapiens), sequence (Q9NWZ3 whole entry): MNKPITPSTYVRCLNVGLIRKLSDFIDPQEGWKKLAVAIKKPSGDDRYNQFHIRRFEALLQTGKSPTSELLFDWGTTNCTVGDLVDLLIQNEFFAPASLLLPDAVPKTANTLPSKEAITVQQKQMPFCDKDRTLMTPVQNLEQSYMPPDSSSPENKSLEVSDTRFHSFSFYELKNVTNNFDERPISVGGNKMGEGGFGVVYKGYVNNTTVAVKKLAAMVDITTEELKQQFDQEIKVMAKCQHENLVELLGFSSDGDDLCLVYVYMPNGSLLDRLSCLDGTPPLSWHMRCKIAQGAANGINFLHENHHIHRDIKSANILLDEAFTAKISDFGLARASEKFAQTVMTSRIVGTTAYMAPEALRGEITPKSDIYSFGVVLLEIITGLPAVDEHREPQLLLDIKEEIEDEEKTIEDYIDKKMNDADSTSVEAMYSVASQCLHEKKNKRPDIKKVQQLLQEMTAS

[15] = target: RAC-alpha serine/threonine-protein kinase (Homo sapiens) (UniProt P31749); experiment: Inhibition of recombinant PKBalpha (unknown origin) assessed as residual activity at 1 uM relative to control
RAC-alpha serine/threonine-protein kinase (Homo sapiens), sequence (P31749 whole entry): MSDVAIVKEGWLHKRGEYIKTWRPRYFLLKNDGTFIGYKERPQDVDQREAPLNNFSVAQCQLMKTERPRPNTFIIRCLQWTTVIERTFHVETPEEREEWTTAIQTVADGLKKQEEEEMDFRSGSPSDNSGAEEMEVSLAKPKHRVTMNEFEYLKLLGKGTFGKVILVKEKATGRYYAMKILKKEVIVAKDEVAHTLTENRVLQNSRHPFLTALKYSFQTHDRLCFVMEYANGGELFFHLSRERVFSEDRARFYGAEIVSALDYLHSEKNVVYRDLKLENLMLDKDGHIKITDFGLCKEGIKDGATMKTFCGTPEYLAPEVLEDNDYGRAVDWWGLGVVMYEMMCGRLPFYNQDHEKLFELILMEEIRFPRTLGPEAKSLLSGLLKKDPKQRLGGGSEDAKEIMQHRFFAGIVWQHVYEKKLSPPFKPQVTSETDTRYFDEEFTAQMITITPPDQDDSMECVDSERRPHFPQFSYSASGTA

IC50 [1]: > 2000 nM
IC50 [2]: 21 nM
Activity [3]: 69%
Activity [9]: 82%
Activity [10]: 96%
Activity [11]: > 100%
Activity [12]: > 100%
Activity [13]: > 100%
Activity [14]: > 100%
Activity [15]: > 100%
Structure (SMILES): CC(O)CNc1nc(NCc2ccc(-c3ccccn3)cc2)c2[nH]nc(C(C)C)c2n1 (stereo not given)
IC50 [4]: 87 nM
Activity [5]: Dose-dependent effect
Activity [6]: Active
Activity [7]: Active
Activity [8]: Active
